Measurements from article PMC10099425 (ACS Omega, 2023).

Tests used:
[1] = Pharmacokinetic study after oral administration; assay type: in vivo, Wistar rats; details: male, Wistar, rat, plasma, 50 mg/kg
In short: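 Male Wistar rats (220–250 g, 10–12 weeks) were fasted overnight with water ad libitum (n = 6/group). They were dosed orally with the compound as a 0.5% w/v Na-CMC suspension or DES formulation. Retro-orbital blood was drawn at 0, 0.5, 2, 4, 6, 8, 12 and 24 h. Plasma was precipitated with acetonitrile (1:3) and assayed by isocratic C18 HPLC-DAD at 283 nm. Parameters came from PK software; mean ± SD.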

[2] = Diffusion and permeability studies; assay type: in vitro ADME; details: after 480 min, PBS pH 6.8, 37 °C, NAR 50 mg/mL in donor
[3] = cited from earlier work

Question: With C[C@@H]1O[C@@H](O[C@H]2[C@H](Oc3cc(O)c4c(c3)O[C@H](c3ccc(O)cc3)CC4=O)O[C@H](CO)[C@@H](O)[C@@H]2O)[C@H](O)[C@H](O)[C@H]1O [NAR (pure), 4′,5,7-trihydroxyflavanone 7-rhamnoglucoside] as the compound, how does the AUC(0-t) [1] read?
Answer: 226 ± 4.2 ng·h/mL

Question: What about the Cmax [1] of the same compound?
Answer: 31.2 ± 2.3 ng/mL

Question: What about the MRT [1] of the same compound?
Answer: 6.46 ± 1.7 h

Question: What about the Tmax [1] of the same compound?
Answer: 4.1 ± 0.6 h

Question: And the half-life [1]?
Answer: 206 ± 66 min

Question: And the “amount of NAR diffused” value [2]?
Answer: 30.78 ± 3.4 % w/v

Question: What about the elimination half-life [3] of the same compound?
Answer: 3.64 ± 3.0 h
